We go through 15 compounds from ChEMBL document CHEMBL1124678, “New anticancer agents: alterations of the carbamate group of ethyl (5-amino-1,2-dihydro-3-phenylpyrido[3,4-b]pyrazin-7-yl)car bamates” (J Med Chem, 1989).

Assay [1] relates to L1210. Description: Mitotic index (fraction of cells in mitosis divided by total cells ) for cultured lymphoid leukemia L1210 cells. The format is functional, Mus musculus. In short, it runs like this: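 Cultured L1210 lymphoid leukemia cells exposed to agent for 12 h; mitotic index scored as fraction of cells in mitosis over total cells. Value is the nanomolar concentration giving a mitotic index of 0.5 (MI0.5).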

Assay [2] has as its system L1210. The assay is described as follows: The compound was tested in vitro for growth of inhibitory activity against lymphoid leukemia L1210 cells. It counts as functional, cell-based, Mus musculus. The essentials: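 Cultured L1210 lymphoid leukemia cells exposed to agent for 48 h; proliferation measured against untreated control growth. IC50 is the nanomolar concentration holding growth to 50% of control; some values averaged from two determinations.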

For assay [3], the system named is P388. Description: Increase in the life span of mice implanted with lymphocytic leukemia P388 at the highest nontoxic dose of 0.5 mg/Kg given to the compound intraperitoneally. The format is functional. The note with it: Mus musculus, P388, ip.
Assay [4] has as its system P388. The assay is described as follows: Increase in the life span of mice implanted with lymphocytic leukemia P388 at the highest nontoxic dose of 12 mg/Kg given to the compound intraperitoneally. It counts as functional. The following applies: Mus musculus, P388, ip.
Assay [5] deals with P388. Description: Increase in the life span of mice implanted with lymphocytic leukemia P388 at the highest nontoxic dose of 1 mg/Kg given to the compound intraperitoneally. The note with it: Mus musculus, P388, ip. It counts as functional.
The test system of assay [6] is P388. The assay is described as follows: Increase in the life span of mice implanted with lymphocytic leukemia P388 at the highest nontoxic dose of 2 mg/Kg given to the compound intraperitoneally. The format is functional. The following applies: Mus musculus, P388, ip.
For assay [7], the system named is P388. The assay is described as follows: Increase in the life span of mice implanted with lymphocytic leukemia P388 at the highest nontoxic dose of 25 mg/Kg given to the compound intraperitoneally. The format is functional. The note with it: Mus musculus, P388, ip.
The subject of assay [8] is P388. The assay is described as follows: Increase in the life span of mice implanted with lymphocytic leukemia P388 at the highest nontoxic dose of 50 mg/Kg given to the compound intraperitoneally. The format is functional. The following applies: Mus musculus, P388, ip.
The test system of assay [9] is P388. The assay is described as follows: Increase in the life span of mice implanted with lymphocytic leukemia P388 at the highest nontoxic dose of 200 mg/Kg given to the compound intraperitoneally. The format is functional. The following applies: Mus musculus, P388, ip.
Assay [10] has as its system P388. Description: Increase in the life span of mice implanted with lymphocytic leukemia P388 at the highest nontoxic dose of 200 mg/Kg given to the compound intraperitoneally on day 1. The format is functional. The note with it: Mus musculus, P388, ip, 24 h.
Assay [11] relates to P388. The assay is described as follows: Increase in the life span of mice implanted with lymphocytic leukemia P388 at the highest nontoxic dose of 1.5 mg/kg given to the compound intraperitoneally. The format is functional. The following applies: Mus musculus, P388, ip, route intraperitoneal.

Regarding `CCOC(=O)Nc1cc2c(c(N)n1)N=C(c1ccccc1)C(C)N2.O=S(=O)(O)CCO` (stereo not given), the MI0.5 with L1210 [1] is 0.74 nM. This compound registered an IC50 in the assay on L1210 [2] (l1210) of 0.54 nM. In the assay with P388 [3], the ILS at 0.5 mg/kg is 46%.
Turning to `CCC(C)OC(=O)Nc1cc2c(c(N)n1)N=C(c1ccccc1)C(C)N2` (stereo not given), in the assay on P388 [4], the ILS at 12 mg/kg worked out at 60%. Besides, the 50% inhibitory concentration (IC50) in the assay on L1210 [2] (Mus musculus, L1210) is 1.2 nM.
Consider `CCOC(=O)Nc1cc2c(c(N)n1)N=C(c1ccccc1)C(C)N2.Cl` (stereo not given), for which, in the assay with L1210 [1], the MI0.5 worked out at 1.5 nM. The same compound had an IC50 in the assay with L1210 [2] (Mus musculus, L1210) of 0.51 nM. In addition, the ILS at 1 mg/kg in the assay on P388 [5] is 75%.
In the assay with P388 [6], `CCOC(=O)Nc1cc2c(c(N)n1)N=C(c1ccccc1)CN2` returned an ILS at 2 mg/kg of 51%. In addition, in the assay with L1210 [1], the MI0.5 stood at 2.8 nM.
`CC1Nc2cc(NC(=O)OCc3ccccc3)nc(N)c2N=C1c1ccccc1` (stereo not given) displayed an IC50 in the assay with L1210 [2] (Mus musculus, L1210) of 63 nM.
In turn, `CCOC(=O)Nc1cc2c(c(NC(C)=O)n1)N=C(c1ccccc1)CN2` registered an MI0.5 in the assay with L1210 [1] of 23 nM. The compound also came in with an IC50 with L1210 [2] (Mus musculus, L1210) of 8.6 nM. The increase in life span (ILS) at 25 mg/kg in the assay with P388 [7] was 49%.
On to `Nc1nccc2c1N=C(c1ccccc1)CN2`, for which, in the assay on L1210 [1], the MI0.5 is recorded as above 10000 nM. In addition, the midpoint of inhibition in the assay with L1210 [2] (Mus musculus, L1210), the IC50, lay at 2800 nM. Further, the ILS at 50 mg/kg with P388 [8] came out at 0%.
`CC1Nc2cc(N)nc(N)c2N=C1c1ccccc1` (stereo not given): the MI0.5 with L1210 [1] came to 850 nM. The same compound showed an IC50 in the assay with L1210 [2] (Mus musculus, L1210) of 500 nM.
`CC(=O)Nc1cc2c(c(NC(C)=O)n1)N=C(c1ccccc1)C(C)N2C(C)=O` (stereo not given) registered a half-maximal inhibitory concentration (IC50) in the assay with L1210 [2] (Mus musculus, L1210) above 100 nM.
`CCOC(=O)Nc1nc(NC(=O)OCC)c2c(c1N)NC(C)C(c1ccccc1)=N2` (stereo not given) yielded an ILS at 200 mg/kg in the assay with P388 [9] of 0%. Besides, the IC50 in the assay with L1210 [2] (Mus musculus, L1210) is above 300 nM.
For the compound `CNC(=O)Nc1cc2c(c(N)n1)N=C(c1ccccc1)C(C)N2` (stereo not given), in the assay with P388 [4], the increase in lifespan (ILS) at 12 mg/kg was found to be 0%. Moreover, the half-maximal inhibitory concentration (IC50) in the assay on L1210 [2] (Mus musculus, L1210) amounted to 20 nM.
In the assay with L1210 [1], `COC(=O)Nc1cc2c(c(N)n1)N=C(c1ccccc1)C(C)N2` (stereo not given) yielded an MI0.5 of 0.8 nM. Further, in the assay on L1210 [2] (Mus musculus, L1210), half-maximal inhibition (IC50) required 0.54 nM. In the assay on P388 [5], this compound returned an ILS at 1 mg/kg of 88%.
On to `Nc1nc(NC(=O)OC2CCCCC2)cc2c1N=C(c1ccccc1)CN2`, for which the MI0.5 with L1210 [1] was found to be 260 nM. In the assay on L1210 [2] (Mus musculus, L1210), this compound displayed a half-inhibitory concentration (IC50) of 230 nM. The compound also had an increase in lifespan (ILS) at 200 mg/kg in the assay on P388 [10] of 0%.
`COc1cc2c(c(OC)c1OC)-c1ccc(OC)c(=O)cc1[C@@H](NC(C)=O)CC2` [COLCHICINE] showed an MI0.5 with L1210 [1] of 21 nM. The same compound registered a half-inhibitory concentration (IC50) in the assay with L1210 [2] (Mus musculus, L1210) of 6.4 nM.
As to `CC[C@]1(O)C[C@H]2CN(CCc3c([nH]c4ccccc34)[C@@](C(=O)OC)(c3cc4c(cc3OC)N(C=O)[C@H]3[C@@](O)(C(=O)OC)[C@H](OC(C)=O)[C@]5(CC)C=CCN6CC[C@]43[C@@H]65)C2)C1` [VINCRISTINE], in the assay with L1210 [1], the MI0.5 was determined as 11 nM. Moreover, it took 3.4 nM to reach half-maximal inhibition in the assay on L1210 [2] (Mus musculus, L1210) (IC50). In addition, in the assay on P388 [11], the ILS at 1.5 mg/kg came out at 122%.

As a reminder, the IC50 is the concentration that gives 50% inhibition. As a reminder, the ILS is the gain in survival time of treated over control animals, in per cent. Low readings indicate a small benefit in survival, high ones a large benefit in survival.
